Data from ChEMBL document CHEMBL1158452, “Na+ currents in cardioprotection: better to be late” (J Med Chem, 2009).
Calls of active or inactive are those of the source. The calls are words filed in the database; no cut-off is given here.

Columns and labels:
Sus scrofa [1] = organism: Sus scrofa; test: Cardioprotective activity against myocardial ischemia-reperfusion in Landrace pig heart assessed as prevention of post reperfusion injury after 48 hrs; type: functional, tissue-based
Method in brief: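 Anaesthetised male Landrace pigs (18-25 kg); LCX occluded 60 min, reperfused 48 h. Compound i.v. bolus 10 min pre-ischemia plus infusion through occlusion and first 30 min reperfusion. Evans blue delineates area at risk, TTC (0.1%) stains viable tissue; 10 mm LV slices imaged; necrosis expressed as % of area at risk. Means ± SEM; ANOVA with Dunnett's test.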

Heart [2] = test: Cardioprotective activity in Langendorff-perfused guinea pig heart assessed as inhibition of global ischemia-induced diastolic contracture at 1 uM; type: functional; conditions: Cavia porcellus
Method in brief: (§1)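 Female Hartley guinea pig hearts, Langendorff-perfused at constant 800 mm H2O with modified Krebs (pH 7.4, 95% O2/5% CO2), 37 °C, LV latex balloon. After 45-60 min equilibration, compound or vehicle perfused 15 min, then 50 min global normothermic ischemia and 60 min reperfusion; one concentration per heart. LVDP, end-diastolic pressure, heart rate, dP/dt, coronary flow recorded.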

[3] = Cardioprotective activity in […] Landrace pig heart assessed decrease in myocardial infarct volume […] followed by 30 mins of reperfusion; type: functional, Sus scrofa; design: scale not given: the % may be the effect or the level left
Plasma = test: Cardioprotective activity in […] Landrace pig assessed decrease in troponin 1 plasma level administered iv 60 mins before ischemia measured after 6 hrs of reperfusion; type: functional, organism-based; conditions: Sus scrofa
[4] = molecular target: T1, Sodium channel protein type 5 subunit alpha (Homo sapiens, UniProt Q14524); test: Inhibition of human Nav1.5 channel expressed in HEK293 cells assessed as blockade of veratridine-induced late inward sodium current elicited at -30 mV from holding potential -90 mV at 10 uM by patch clamp method; type: cell-based
Method in brief: (§2)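 HEK293 cells expressing hNaV1.5, room temperature (19-22 °C). Pipette (mmol): NaCl 10, CsCl 110, CaCl2 1, HEPES 10, EGTA 10, Mg-ATP 5, glucose 10, pH 7.3; bath: NaCl 30, CsCl 100, MgCl2 2, CaCl2 2, HEPES 10, glucose 5, pH 7.4. Veratridine 40 μM; 350 ms pulses to -30 mV at 0.2 Hz; late INa = mean current over last 10 ms; DMSO final 0.1%.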

[5] = molecular target: T1, Sodium channel protein type 5 subunit alpha; test: Inhibition of human Nav1.5 channel expressed in HEK293 cells assessed as blockade of veratridine-induced late inward sodium current elicited at -30 mV from holding potential -110 mV at 10 uM by patch clamp method; type: cell-based; method in brief: as §2
Cardiac atrium = conditions: Rattus norvegicus, Wistar, 1 uM
Heart [6] = test: Cardiovascular activity in Langendorff-perfused guinea pig heart assessed as change in left ventricular developed pressure at 1 uM; type: functional, Cavia porcellus; method in brief: as §1
Sus scrofa [7] = organism: Sus scrofa; test: Cardioprotective activity in […] Landrace pig assessed enhancement of Na+ current; type: functional, organism-based
Sus scrofa [8] = test: Cardioprotective activity in […] Landrace pig heart assessed as change collateral circulation administered iv 60 mins before ischemia followed by 48 hrs of reperfusion; type: functional, organism-based
Sus scrofa [9] = test: Cardioprotective activity in […] Landrace pig heart assessed as change in blood flow administered iv 60 mins before ischemia followed by 48 hrs of reperfusion; type: functional, organism-based
Heart [10] = test: Cardiovascular activity in Langendorff-perfused guinea pig heart assessed as change in coronary vascular resistance at 1 uM; type: functional, Cavia porcellus; method in brief: as §1
Heart [11] = test: Cardiovascular activity in Langendorff-perfused guinea pig heart assessed as change in heart rate at 1 uM; type: functional, Cavia porcellus; method in brief: as §1
[12] = Cardioprotective activity in […] Landrace pig heart assessed decrease in myocardial infarct size […]; type: functional, Sus scrofa; design: scale not given: the % may be the effect or the level left

T1 sequence (Q14524 whole entry): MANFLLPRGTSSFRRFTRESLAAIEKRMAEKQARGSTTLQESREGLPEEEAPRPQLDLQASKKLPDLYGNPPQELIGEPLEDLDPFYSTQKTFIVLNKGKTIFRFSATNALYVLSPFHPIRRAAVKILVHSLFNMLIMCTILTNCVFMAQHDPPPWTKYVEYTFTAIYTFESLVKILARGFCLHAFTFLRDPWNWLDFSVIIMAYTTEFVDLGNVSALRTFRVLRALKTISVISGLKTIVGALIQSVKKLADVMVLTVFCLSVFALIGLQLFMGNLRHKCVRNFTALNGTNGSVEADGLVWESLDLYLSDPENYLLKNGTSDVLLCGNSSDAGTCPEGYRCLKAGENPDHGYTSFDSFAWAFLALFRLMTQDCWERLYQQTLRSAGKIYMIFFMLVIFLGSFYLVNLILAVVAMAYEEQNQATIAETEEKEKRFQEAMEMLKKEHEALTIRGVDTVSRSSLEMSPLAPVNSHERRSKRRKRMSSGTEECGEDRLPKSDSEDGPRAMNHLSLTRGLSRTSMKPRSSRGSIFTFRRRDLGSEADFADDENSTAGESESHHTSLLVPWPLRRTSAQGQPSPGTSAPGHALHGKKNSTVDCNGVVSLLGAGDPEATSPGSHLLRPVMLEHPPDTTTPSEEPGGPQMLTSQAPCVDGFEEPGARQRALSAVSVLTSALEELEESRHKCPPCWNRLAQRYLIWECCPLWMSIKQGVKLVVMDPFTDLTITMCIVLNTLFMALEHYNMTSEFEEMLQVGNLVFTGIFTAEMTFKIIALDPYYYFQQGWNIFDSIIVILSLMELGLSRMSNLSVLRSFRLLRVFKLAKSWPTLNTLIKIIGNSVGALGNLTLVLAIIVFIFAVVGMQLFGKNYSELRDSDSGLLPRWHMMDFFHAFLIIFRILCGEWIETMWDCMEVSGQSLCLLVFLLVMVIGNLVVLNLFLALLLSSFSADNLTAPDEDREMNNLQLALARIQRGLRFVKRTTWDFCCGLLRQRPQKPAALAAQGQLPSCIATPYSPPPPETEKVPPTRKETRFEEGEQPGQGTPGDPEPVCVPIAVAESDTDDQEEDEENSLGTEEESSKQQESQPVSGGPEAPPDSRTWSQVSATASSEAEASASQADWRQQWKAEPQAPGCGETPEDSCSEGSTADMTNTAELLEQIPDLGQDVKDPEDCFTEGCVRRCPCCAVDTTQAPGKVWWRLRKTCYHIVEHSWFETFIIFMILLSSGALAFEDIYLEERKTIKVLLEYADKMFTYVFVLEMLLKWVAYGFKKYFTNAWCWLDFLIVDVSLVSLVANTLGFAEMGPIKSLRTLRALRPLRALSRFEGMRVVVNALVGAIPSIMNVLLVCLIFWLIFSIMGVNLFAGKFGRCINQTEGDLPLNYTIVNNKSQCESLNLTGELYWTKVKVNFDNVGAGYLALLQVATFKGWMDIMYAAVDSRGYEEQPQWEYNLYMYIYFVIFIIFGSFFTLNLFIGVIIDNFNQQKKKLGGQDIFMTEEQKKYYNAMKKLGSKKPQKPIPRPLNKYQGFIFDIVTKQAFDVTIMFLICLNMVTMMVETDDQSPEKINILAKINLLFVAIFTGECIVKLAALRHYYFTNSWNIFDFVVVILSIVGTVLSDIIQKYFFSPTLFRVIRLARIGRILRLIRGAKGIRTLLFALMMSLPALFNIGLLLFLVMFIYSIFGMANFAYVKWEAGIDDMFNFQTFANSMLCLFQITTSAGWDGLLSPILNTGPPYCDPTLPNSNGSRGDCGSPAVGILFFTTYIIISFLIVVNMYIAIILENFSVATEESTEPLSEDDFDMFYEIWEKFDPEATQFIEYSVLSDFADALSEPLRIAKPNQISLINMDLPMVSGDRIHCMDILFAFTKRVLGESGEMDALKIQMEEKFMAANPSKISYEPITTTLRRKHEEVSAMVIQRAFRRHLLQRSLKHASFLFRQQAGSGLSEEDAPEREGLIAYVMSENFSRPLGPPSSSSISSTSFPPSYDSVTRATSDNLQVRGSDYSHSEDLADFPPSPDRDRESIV

Compound | inhibition at 1 µM (Heart [2]) [%] | inhibition at 10 µM [4] [%] | inhibition at 10 µM [5] [%] | further results
CC(C)c1ccc(C(=O)N=C(N)N)cc1S(C)(=O)=O [CARIPORIDE] | 6 | – | – | Activity (Sus scrofa [1]): Active; Activity [3]: 6.8%; Activity (Plasma): Active
CC(C)c1cccc(SC[C@@H](C)CN[C@@H]2COc3ccccc3SC2)c1O | – | 46 | 38 | –
C[C@@H](CN[C@@H]1COc2ccccc2SC1)CSc1cccc2cn[nH]c12 | 73 | 44 | 34 | –
C[C@@H](CN[C@@H]1COc2ccccc2SC1)CSc1cccc2ccoc12 | 68 | 82 | 73 | –
NC1=N[C@H](O)[C@H]2[C@H]3O[C@]4(O)O[C@@H]([C@@H](O)[C@@]2(N1)[C@@H]4O)[C@]3(O)CO | – | – | – | inhibition (Cardiac atrium): 64%
C[C@@H](CN[C@@H]1COc2ccccc2SC1)CSc1cccc2c1OCC2 | 72 | 56 | 47 | –
Cc1ccccc1SC[C@@H](C)CN[C@@H]1COc2ccccc2SC1 | – | 14 | 11 | –
C[C@@H](CN[C@@H]1COc2ccccc2SC1)CSc1cccc2ncoc12 | 84 | 26 | 16 | –
COc1ccccc1SC[C@@H](C)CN[C@@H]1COc2ccccc2SC1 | 65 | – | – | –
Cc1cccc(SC[C@@H](C)CN[C@@H]2COc3ccccc3SC2)c1O | 70 | 87 | 73 | Activity (Heart [6]): -5.9 mmHg; Activity (Sus scrofa [1]): Active; Activity (Sus scrofa [7]): inactive; Activity (Sus scrofa [8]): inactive; Activity (Sus scrofa [9]): inactive; Activity (Heart [10]): -1.6 dyn.s.cm'-5.10'4; Activity (Heart [11]): 0.1 bpm; Activity (Plasma): Active; Activity [12]: 3.5%
Cc1cccc(SC[C@@H](C)CN[C@@H]2COc3ccccc3SC2)c1CO | 31 | 58 | 45 | –
COc1cccc(SC[C@@H](C)CN[C@@H]2COc3ccccc3SC2)c1N | 21 | 18 | 13 | –
CCOc1ccccc1SC[C@@H](C)CN[C@@H]1COc2ccccc2SC1 | – | 54 | 41 | –
COc1cccc(SC[C@@H](C)CN[C@@H]2COc3ccccc3SC2)c1O | 46 | 46 | 35 | –
COc1c(C)cccc1SC[C@@H](C)CN[C@@H]1COc2ccccc2SC1 | – | 32 | 28 | –
Cc1cccc(SC[C@@H](C)CN[C@@H]2COc3ccccc3SC2)c1N | 35 | 26 | 26 | –
C[C@@H](CN[C@@H]1COc2ccccc2SC1)CSc1cccc2c1OCO2 | 22 | 54 | 32 | –
C[C@@H](CN[C@@H]1COc2ccccc2SC1)CSc1cccc(N)c1O | – | 19 | 11 | –
C[C@@H](CN[C@@H]1COc2ccccc2SC1)CSc1cccc(F)c1N | 33 | 19 | 11 | –
C[C@@H](CN[C@@H]1COc2ccccc2SC1)CSc1cccc(C(N)=O)c1O | 43 | 65 | 59 | –
C[C@@H](CN[C@@H]1COc2ccccc2SC1)CSc1cccc2cc[nH]c12 | – | 8 | 8 | –
CCc1cccc(SC[C@@H](C)CN[C@@H]2COc3ccccc3SC2)c1O | 13 | 56 | 56 | –
C[C@@H](CN[C@@H]1COc2ccccc2SC1)CSc1cccc(F)c1O | 54 | 40 | 38 | –
